# Experimental data taken from ChEMBL document CHEMBL5376019, “Design, synthesis and evaluation of 2-phenylpyrimidine derivatives as novel antifungal agents targeting CYP51” (RSC Med Chem, 2024).
# Tests used:
# Candida albicans [1] = assay: Antifungal activity against Candida albicans ATCC SC5314 assessed as fungal growth inhibition; type: functional
# Method in brief: (§1)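 Broth microdilution per NCCLS M27-A3, with fluconazole as positive control. Assay medium was RPMI 1640 buffered with MOPS. Inocula were diluted to 1–5 × 10^3 CFU mL−1 and seeded in 96-well plates. Compounds were dissolved in DMSO and serially diluted in the growth medium. MIC was the read-out.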
# Candida tropicalis = assay: Antifungal activity against Candida tropicalis CGMCC 2.3739 assessed as fungal growth inhibition; type: functional; method in brief: as §1
# Candida albicans [2] = assay: Antifungal activity against Candida albicans CPCC400616 assessed as fungal growth inhibition; type: functional; method in brief: as §1
# Candida parapsilosis = assay: Antifungal activity against Candida parapsilosis GIM 2.190 assessed as fungal growth inhibition; type: functional; settings: Lodderomyces parapsilosis; method in brief: as §1
# Nakaseomyces glabratus = assay: Antifungal activity against clinical isolate Candida glabrata assessed as fungal growth inhibition; type: functional; method in brief: as §1
# Cryptococcus neoformans = assay: Antifungal activity against Cryptococcus neoformans CGMCC 2.3161 assessed as fungal growth inhibition; type: functional; method in brief: as §1
# Pichia kudriavzevii = assay: Antifungal activity against Pichia kudriavzevii GIM 2.1 assessed as fungal growth inhibition; type: functional; method in brief: as §1
# MDA-MB-231 = assay: Cytotoxicity against human MDA-MB-231 cells assessed as reduction in cell viability at 32 uM incubated for 24 hrs by CCK-8 assay; type: toxicity, cell-based; settings: mda-mb-231, 24 h
# Method in brief: (§2)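 Cells from ATCC were grown in RPMI-1640 or DMEM with 10% FBS and 1% penicillin/streptomycin. They were seeded at 5 × 10^4 cells/well and allowed to adhere overnight at 37 °C, 5% CO2, with at least 6 replicates per group. Compounds were applied at 2–64 μM for 24 h; medium-only wells served as control. Viability was measured by CCK-8 absorbance at 450 nm.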
# L929 = assay: Cytotoxicity against mouse L929 cells assessed as reduction in cell viability at 32 uM incubated for 24 hrs by CCK-8 assay; type: toxicity, cell-based; settings: l929, 24 h; method in brief: as §2
# DU-145 = assay: Cytotoxicity against human DU-145 cells assessed as reduction in cell viability at 32 uM incubated for 24 hrs by CCK-8 assay; type: toxicity, cell-based; settings: du-145, 24 h; method in brief: as §2
SMILES,MIC (Candida albicans [1]),MIC (Candida tropicalis),MIC (Candida albicans [2]),MIC (Candida parapsilosis),MIC (Nakaseomyces glabratus),MIC (Cryptococcus neoformans),MIC (Pichia kudriavzevii),Activity (MDA-MB-231),Activity (L929),Activity (DU-145)
O=C(NC(Cn1ccnc1)C(=O)c1ccccc1)c1noc2c1CCc1ccccc1-2 (stereo not drawn),8 µg/mL,4 µg/mL,8 µg/mL,–,–,–,–,–,–,–
O=C(NC(Cn1ccnc1)C(=O)c1ccccc1)c1cnc(-c2ccc(F)cc2)nc1 (racemic),16 µg/mL,> 64 µg/mL,32 µg/mL,64 µg/mL,> 64 µg/mL,> 64 µg/mL,> 64 µg/mL,–,–,–
O=C(NC(Cn1ccnc1)C(=O)c1ccccc1)c1cnc(-c2ccccc2F)nc1 (racemic),> 64 µg/mL,> 64 µg/mL,> 64 µg/mL,> 64 µg/mL,> 64 µg/mL,> 64 µg/mL,> 64 µg/mL,–,–,–
O=C(NC(Cn1ccnc1)C(=O)c1ccccc1)c1cnc(-c2ccc(Cl)cc2)nc1 (racemic),8 µg/mL,4 µg/mL,16 µg/mL,> 64 µg/mL,> 64 µg/mL,> 64 µg/mL,> 64 µg/mL,–,–,–
O=C(NC(Cn1ccnc1)C(=O)c1ccc(Cl)cc1)c1cnc(-c2cccc(F)c2)nc1 (racemic),1 µg/mL,> 64 µg/mL,32 µg/mL,> 64 µg/mL,> 64 µg/mL,> 64 µg/mL,> 64 µg/mL,–,–,–
O=C(NC(Cn1ccnc1)C(=O)c1ccccc1)c1cnc(-c2ccccc2Cl)nc1 (racemic),8 µg/mL,4 µg/mL,16 µg/mL,32 µg/mL,> 64 µg/mL,> 64 µg/mL,16 µg/mL,–,–,–
O=C(NC(Cn1ccnc1)C(=O)c1ccccc1)c1ccc(-c2ncccn2)cc1 (racemic),> 64 µg/mL,> 64 µg/mL,> 64 µg/mL,> 64 µg/mL,> 64 µg/mL,> 64 µg/mL,> 64 µg/mL,–,–,–
O=C(NC(Cn1ccnc1)C(=O)c1ccccc1)c1ccc(-c2cncnc2)cc1 (racemic),> 64 µg/mL,> 64 µg/mL,> 64 µg/mL,> 64 µg/mL,> 64 µg/mL,> 64 µg/mL,> 64 µg/mL,–,–,–
O=C(NC(Cn1ccnc1)C(=O)c1ccccc1)c1ccc(-c2ccncc2)cc1 (racemic),8 µg/mL,8 µg/mL,16 µg/mL,> 64 µg/mL,> 64 µg/mL,> 64 µg/mL,16 µg/mL,–,–,–
O=C(NC(Cn1ccnc1)C(=O)c1ccccc1)c1csc(-c2ccccc2)n1 (racemic),> 64 µg/mL,> 64 µg/mL,> 64 µg/mL,> 64 µg/mL,> 64 µg/mL,> 64 µg/mL,> 64 µg/mL,–,–,–
CC(C)(C)c1ccc(-c2ncc(C(=O)NC(Cn3ccnc3)C(=O)c3ccccc3)cn2)cc1 (racemic),> 64 µg/mL,> 64 µg/mL,> 64 µg/mL,> 64 µg/mL,> 64 µg/mL,> 64 µg/mL,> 64 µg/mL,–,–,–
Cc1ccc(C(=O)C(Cn2ccnc2)NC(=O)c2cnc(-c3cccc(F)c3)nc2)cc1 (racemic),1 µg/mL,1 µg/mL,4 µg/mL,4 µg/mL,8 µg/mL,64 µg/mL,4 µg/mL,Non-Toxic,Non-Toxic,Non-Toxic
O=C(NC(Cn1ccnc1)C(=O)c1ccccc1)c1ccc(-c2ccccc2)cn1 (racemic),> 64 µg/mL,> 64 µg/mL,> 64 µg/mL,> 64 µg/mL,> 64 µg/mL,> 64 µg/mL,> 64 µg/mL,–,–,–
CCc1ccc(-c2ncc(C(=O)NC(Cn3ccnc3)C(=O)c3ccccc3)cn2)cc1 (racemic),> 64 µg/mL,> 64 µg/mL,> 64 µg/mL,> 64 µg/mL,> 64 µg/mL,> 64 µg/mL,> 64 µg/mL,–,–,–
O=C(NC(Cn1ccnc1)C(=O)c1ccccc1)c1cnc(-c2cccc(C(F)(F)F)c2)nc1 (racemic),> 64 µg/mL,> 64 µg/mL,> 64 µg/mL,> 64 µg/mL,> 64 µg/mL,> 64 µg/mL,> 64 µg/mL,–,–,–
N#Cc1ccc(-c2ncc(C(=O)NC(Cn3ccnc3)C(=O)c3ccccc3)cn2)cc1 (racemic),4 µg/mL,> 64 µg/mL,> 64 µg/mL,> 64 µg/mL,> 64 µg/mL,> 64 µg/mL,> 64 µg/mL,–,–,–
O=C(NC(Cn1ccnc1)C(=O)c1ccccc1)c1cnc(-c2ccccc2)nc1 (racemic),4 µg/mL,8 µg/mL,16 µg/mL,> 64 µg/mL,32 µg/mL,> 64 µg/mL,16 µg/mL,–,–,–
